From PubChem
MT1-MMP act inh – blocks activation of human MT1-MMP; P50281; HT1080 RFP-PRO-GFP cells, GFP/RFP ratio fluorescence, overnight; percent of plate control window, DMSO zero; GFP/RFP ratio change, % at 20 µM; hit rate 0.061% among 360,000;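 active = GFP/RFP ratio change of at least 30% with cell ATP level not reduced by more than half and red fluorescence within 50% of control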
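Assay system: HT1080 cells carrying an RFP-PRO-GFP reporter | Dosing: Single dose of 20 µM compound, 1% DMSO final | Incubation: Cells overnight before dosing, compound overnight, 37 °C, 5% CO2 | Evaluation: GFP/RFP fluorescence ratio | Control set: DMSO and RFP-L50D-GFP cell wells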
TMEM16A act – mouse TMEM16A channel activation, primary screen | Q8BHY3 | HEK293 TMEM16A/YFP-H148Q/I152L, iodide quench fluorescence; stronger effect = lower value | B-score at 10 µM | hit rate 0.3% among 340,000 | AID 623877;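 active = fluorescence-ratio B-score plate-corrected deviation score at least 3 library SD below zero, with starting fluorescence score within 5 deviations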;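 note: channel opened by trigger with iodide after compound preincubation; score built on the fluorescence ratio of max minus min over baseline; more negative score means more quench and so TMEM16A activation or potentiation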
Target sequence (Q8BHY3 whole entry, looked up): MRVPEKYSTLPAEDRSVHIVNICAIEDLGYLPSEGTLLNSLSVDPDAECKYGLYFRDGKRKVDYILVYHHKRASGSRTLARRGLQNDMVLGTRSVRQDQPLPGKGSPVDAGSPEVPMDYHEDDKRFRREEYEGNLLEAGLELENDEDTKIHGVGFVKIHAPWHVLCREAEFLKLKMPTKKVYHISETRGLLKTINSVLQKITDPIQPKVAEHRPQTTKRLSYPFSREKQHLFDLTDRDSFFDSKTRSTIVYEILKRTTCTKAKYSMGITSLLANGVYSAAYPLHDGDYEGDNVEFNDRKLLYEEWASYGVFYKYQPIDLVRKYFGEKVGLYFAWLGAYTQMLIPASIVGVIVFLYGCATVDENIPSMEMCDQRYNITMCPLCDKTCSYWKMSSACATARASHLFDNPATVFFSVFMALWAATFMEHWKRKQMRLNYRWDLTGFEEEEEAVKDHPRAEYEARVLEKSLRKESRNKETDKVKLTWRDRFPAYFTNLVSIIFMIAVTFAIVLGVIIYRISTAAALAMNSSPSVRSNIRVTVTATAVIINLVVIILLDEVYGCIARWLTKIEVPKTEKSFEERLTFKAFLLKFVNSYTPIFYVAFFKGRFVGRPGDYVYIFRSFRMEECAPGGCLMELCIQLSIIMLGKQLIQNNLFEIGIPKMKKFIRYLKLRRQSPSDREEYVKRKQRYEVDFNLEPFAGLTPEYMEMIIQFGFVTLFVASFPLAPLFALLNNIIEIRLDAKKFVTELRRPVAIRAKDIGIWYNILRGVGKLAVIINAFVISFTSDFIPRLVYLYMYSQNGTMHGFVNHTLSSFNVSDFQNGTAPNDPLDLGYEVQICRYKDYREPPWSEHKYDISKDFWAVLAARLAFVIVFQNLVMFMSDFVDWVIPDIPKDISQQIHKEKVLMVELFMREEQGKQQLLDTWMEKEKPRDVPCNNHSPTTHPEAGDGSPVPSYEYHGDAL
DAGLB inhibitor – diacylglycerol lipase beta (human) inhibition; HEK293T DAGLB membrane lysate, EnzChek fluorogenic substrate; inhibition, % at 5.17 µM; hit rate 0.059% among 340,000; AID 504411; in the data active = inhibition above about 34%;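 note: 0% = enzyme with vehicle and 100% = wells lacking enzyme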
TMEM16A inh – mouse TMEM16A channel inhibition, primary screen | hit rate 1.2% among 310,000 | Q8BHY3 | HEK293 TMEM16A/YFP iodide influx fluorescence, ionomycin | normalized B-score (activity score, 25-100; higher = stronger inhibition) at 10 µM | AID 588511;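 active = ratio plate-corrected score three or more library SD toward inhibition, starting fluorescence score within five deviations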;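 note: score derived from kinetic fluorescence span divided by baseline fluorescence per well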
Active calls of the source: *; i = inactive; / = no result shown. Shown are actives, neighbours in structure and some others; about 1.3% of the full set was active somewhere.

SMILES | MT1-MMP act inh | TMEM16A act | DAGLB inhibitor | TMEM16A inh
Cc1cn2c(N)c(C=C3C=C(Cl)C(=O)C(Cl)=C3)c(=O)nc2s1 | -135 | -6.8* | 0 | /
Cc1cc(/C=N/n2c(COc3ccccc3C)nc3ccccc3c2=O)c(O)c([N+](=O)[O-])c1 | 1 | i | 7 | 100*
Cc1ccc2c(c1)NC(c1cccs1)C1=C(CC(C)(C)CC1=O)N2 (stereo not given) | 2 | -5.1* | -1 | i
Cc1sc(NC(=O)CSc2nnc(COc3ccccc3)n2C)c(C#N)c1C | 2 | i | 1 | i
C#CCN1C=C(C(=O)OCC)C(C)N(Cc2ccccc2I)S1(=O)=O (stereo not given) | -6 | -5* | -13 | /
O=C(O)c1ccc(Nc2cc(Cl)c3nonc3c2[N+](=O)[O-])cc1 | 2 | i | -2 | i
CCOC(=O)C(CC(=O)O)NCc1ccco1 (stereo not given) | 1 | i | -2 | i
Cc1cccc(OCC(=O)N/N=C\c2cc3c(cc2[N+](=O)[O-])OCO3)c1C | -1 | i | 0 | 25*
COCC(=O)N(C)C[C@@H]1Oc2cc(-c3ccc(F)cc3)ccc2S(=O)(=O)N([C@H](C)CO)C[C@H]1C | 1 | / | 6 | /
O=C(c1ccccc1)N1CCN(C(=O)c2ccccc2Br)CC1 | 0 | i | 0 | i
O=[N+]([O-])c1c(Nc2cccc(O)c2)cc(Cl)c2nonc12 | 4 | -11* | 4 | 25*
Cc1ccc(C(C)C)c(OCCNCCc2ccccc2)c1 | -2 | i | -16 | i
CC(C)(C)C(=O)Nc1nc(=S)ss1 | 3 | i | -1 | 100*
CC(=O)c1ccc(OCc2cc(C(=O)N3CCC(Oc4ccccc4C)CC3)no2)cc1 | -3 | i | -2 | 100*
Cn1cc(Cc2ccc(C(=O)N3CCOCC3)cn2)c2ccccc21 | 2 | / | / | /
CCOC(=O)C1(C)CCCCN1C(=O)c1cccc(Cl)c1 (stereo not given) | 2 | / | / | /
O=C(O)c1cccc(NC(=S)N/N=C/c2ccccc2OCc2cccc(Br)c2)c1 | -3 | i | 7 | /
CCN1/C(=C2\C(=O)N(C)C(=S)N2C)C=Cc2ccccc21 | 4 | i | 4 | i
O=C(O)c1cccc(Cn2c(Cl)c(/C=N/Nc3ccccc3)sc2=O)c1 | -32 | -35* | 11 | i
CCOc1ccc(S(=O)(=O)Nc2ccc(C(=O)N3CCCC3)cc2)cc1 | 3 | i | -1 | i
O=C(CSc1nccn1Cc1ccccc1)Nc1ccccc1 | -2 | i | 1 | i
CC1(C)CC[C@]2(C(=O)O)CC[C@]3(C)C(=CC[C@@H]4[C@@]5(C)CC[C@H](O[C@@H]6O[C@H](C(=O)O)[C@@H](O)[C@H](O[C@@H]7OC[C@H](O)[C@H](O)[C@H]7O)[C@H]6O)C(C)(C)[C@@H]5CC[C@]43C)[C@@H]2C1 | -4 | -17* | 5 | /
N#CC(C#N)=Cc1cccn1-c1ccc(S(N)(=O)=O)cc1 | 1 | -6.1* | 0 | i
COc1cc(C(=O)NS(=O)(=O)c2ccccc2C)ccc1Cc1cn(C)c2ccc(NC(=O)OC3CCCC3)cc12 | / | / | / | 100*
N#C/C(=C(/O)c1ccc2c(c1)OCO2)c1nc2cc(C(F)(F)F)ccc2s1 | -8 | i | 5 | 100*
SMILES | MT1-MMP act inh | TMEM16A act | DAGLB inhibitor | TMEM16A inh
O=C(COC(=O)c1cc(S(=O)(=O)N2CCCC2)ccc1O)Nc1ccc(S(=O)(=O)N2CCOCC2)cc1 | 2 | i | 1 | i
Cc1cccc(C(=O)NC(=S)NNC(=O)c2ccccc2Cl)c1 | 6 | i | 5 | 100*
CS(=O)(=O)N1CCN(c2ccccc2NC(=O)Cc2ccc(Cl)cc2)CC1 | -4 | -25* | 1 | i
O=C1c2ccccc2S(=O)(=O)c2cc(C(=O)N(c3ccccn3)c3ccccn3)ccc21 | 1 | -7.5* | 1 | i
CC(=O)c1ccc(S(=O)(=O)N(C)CCCC(=O)NCc2ccc3c(c2)OCO3)cc1 | -6 | -5.8* | 3 | /
Cc1cccc(Nc2nc(NCc3ccco3)c3ccccc3n2)c1 | -8 | i | 1 | 25*
Cc1cc(SCC(=O)Nc2cccc(S(=O)(=O)NC3=NCCCCC3)c2)nc2ccccc12 | -5 | -5.4* | 0 | i
CCOC(=O)C1=C(COC(=O)c2ccc(Br)c(S(=O)(=O)N3CCOCC3)c2)NC(=O)NC1C (stereo not given) | 3 | i | 1 | /
CC(C)(C)c1ccc(-c2nnc(SCC(=O)c3ccc4c(c3)OCCO4)o2)cc1 | 5 | i | -1 | 100*
FC(F)(F)Oc1ccc(NC(=S)Nc2ccc(OC(F)(F)F)cc2)cc1 | 1 | i | -4 | 25*
COc1ccc(/C=N/NC(=O)CSc2nnc(CCCc3ccc(OC)c(C)c3)o2)cc1 | 2 | i | -8 | 100*
CCCn1c2c(c(=N)c3c1CCC3)CCC2 | -5 | i | -1 | i
O=C(Nc1ccccc1)C1CC(=O)N(C2CCCCC2)C1 (stereo not given) | 0 | -7.7* | -1 | i
CCc1ccc(Nc2n[n+](-c3ccccc3)c(-c3c(Cl)cccc3Cl)s2)cc1 | 10 | -8.1* | 20 | 100*
Nc1ccc2nc(CN3CCOCC3)[nH]c2c1 | -4 | -19* | 1 | i
Cc1ccc(NC(=O)Nc2ccc(Cl)c(Cl)c2)nc1 | -9 | i | -3 | i
Cc1[nH]c2ccccc2c1C(=O)/C=C/c1ccccc1 | -11 | i | -5 | 100*
COCC(=O)N1C[C@H](C)[C@H](OC)CN(C)C(=O)c2cc(NC(=O)Nc3cccc(F)c3)ccc2OC[C@@H]1C | 3 | / | / | /
CN1CCN(CCNC(=O)c2ccc(CS(=O)c3ccc(Br)cc3)o2)CC1 (stereo not given) | -1 | / | 2 | /
CC(=O)Nc1cccc(-c2csc(C(O)c3ccccc3)n2)c1 (stereo not given) | 2 | / | / | /
CN(Cc1ccccc1)C(=O)c1ccc(NC(=O)Cc2ccc(NC(=O)C3CCN(S(=O)(=O)c4cccc([N+](=O)[O-])c4)CC3)cc2)cc1 | 0 | / | 0 | /
COc1ccc(SC[C@H](Cc2ccccc2)N2CC[C@@H](C)CCC2=O)cc1 | -4 | i | -9 | /
